Laboratory results as given in the RNAGym collection of RNA variant scans (doi:10.1002/anie.201605470).

B1: Osa-1-4 twister ribozyme (parent)
chain: CCGCCUAACACUGCCAAUGCCGGUCCCAAGCCCGGAUAAAAGUGGAGGGGGCGG

Variants of: B1
Assay: self-cleavage, relative activity (ratio to wild type); higher = more cleavage; co-transcriptional
Method in brief: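 A DNA template for a 54-nucleotide Oryza sativa twister ribozyme was synthesised with 97 % wild-type base and 1 % of each other base at the 48 positions downstream of the cleavage site. It was transcribed in vitro for 2 h at 37 °C, allowing co-transcriptional self-cleavage, then reverse-transcribed with a template-switching oligonucleotide, PCR-amplified and deep-sequenced. Cleavage status was scored from reads with or without upstream sequence. Relative activity is fraction cleaved normalised to wild type.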
For A16U A17G, the self-cleavage was 0.96.
In the case of A16U A17U, the self-cleavage is reported as 1.01.
With A16U A17C the self-cleavage was 0.94.
Variant A17C G48U has a self-cleavage of 0.03.
For A17C G48A, the self-cleavage was 0.05.
For A17C G48C, the self-cleavage was 0.03.
Variant A17C G35A has a self-cleavage of 0.6.
Variant A17C G35U has a self-cleavage of 0.6.
In the case of A17C G35C, the self-cleavage is reported as 0.45.
In the case of A17G C32A, the self-cleavage is reported as 0.07.
In the case of A17G C32G, the self-cleavage is reported as 0.15.
Variant A17C A46U has a self-cleavage of 0.05.
With A17C A46G the self-cleavage was 0.05.
In the case of A17C A46C, the self-cleavage is reported as 0.05.
Variant A17G A46C has a self-cleavage of 0.1.
A17G A46U gave a self-cleavage of 0.09.
In the case of A17G A46G, the self-cleavage is reported as 0.07.
Work on A17G C11A yielded a self-cleavage of 0.5.
A17G C11G showed a self-cleavage of 0.3.
Variant A17G C11U has a self-cleavage of 0.68.
A17C A8U showed a self-cleavage of 0.06.
A17C A8G gave a self-cleavage of 0.12.
Work on A17C A8C yielded a self-cleavage of 0.08.
A16U G19C showed a self-cleavage of 0.09.
Variant A16U G19A has a self-cleavage of 0.89.
A16U G19U showed a self-cleavage of 0.26.
In the case of A17C A36G, the self-cleavage is reported as 0.75.
In the case of A17C A36U, the self-cleavage is reported as 0.66.
In the case of A17C A36C, the self-cleavage is reported as 0.21.
Variant A16U G23U has a self-cleavage of 0.09.
A16U G23A gave a self-cleavage of 0.49.
With A16U G23C the self-cleavage was 0.06.
A17C C21G gave a self-cleavage of 0.05.
For A17C C21U, the self-cleavage was 0.69.
For A17C C21A, the self-cleavage was 0.15.
With A17C C52A the self-cleavage was 0.87.
With A17C C52U the self-cleavage was 0.78.
A17C C52G showed a self-cleavage of 0.9.
Variant A17C A28U has a self-cleavage of 0.29.
Work on A17C A28C yielded a self-cleavage of 0.6.
In the case of A17C A28G, the self-cleavage is reported as 0.05.
A16U G53A showed a self-cleavage of 0.85.
In the case of A16U G53C, the self-cleavage is reported as 0.1.
Work on A16U G53U yielded a self-cleavage of 0.4.
A17C A29G gave a self-cleavage of 0.05.
Work on A17C A29U yielded a self-cleavage of 0.04.
A17C A29C showed a self-cleavage of 0.03.
Work on A17C C25U yielded a self-cleavage of 0.18.
A17C C25G showed a self-cleavage of 0.03.
With A17C C25A the self-cleavage was 0.04.
With A17C U24C the self-cleavage was 0.05.
A17C U24G showed a self-cleavage of 0.02.
Variant A17C U24A has a self-cleavage of 0.03.
Work on A17G A29G yielded a self-cleavage of 0.35.
In the case of A17G A29U, the self-cleavage is reported as 0.27.
Variant A17G A29C has a self-cleavage of 0.07.
Variant A17C C15U has a self-cleavage of 0.77.
For A17C C15G, the self-cleavage was 0.64.
A17C C15A showed a self-cleavage of 0.7.
With A17C U37A the self-cleavage was 0.41.
Variant A17C U37C has a self-cleavage of 0.85.
A17C U37G gave a self-cleavage of 0.81.
Work on A16U C21G yielded a self-cleavage of 0.05.
In the case of A16U C21A, the self-cleavage is reported as 0.66.
A16U C21U showed a self-cleavage of 0.95.
With A16U C11A the self-cleavage was 0.64.
In the case of A16U C11U, the self-cleavage is reported as 0.8.
In the case of A16U C11G, the self-cleavage is reported as 0.55.
A16U A38U showed a self-cleavage of 1.05.
Variant A16U A38C has a self-cleavage of 1.
In the case of A16U A38G, the self-cleavage is reported as 0.94.
A17C G53U gave a self-cleavage of 0.36.
A17C G53C gave a self-cleavage of 0.1.
For A17C G53A, the self-cleavage was 0.86.
In the case of A17C C11A, the self-cleavage is reported as 0.06.
A17C C11G gave a self-cleavage of 0.05.
For A17C C11U, the self-cleavage was 0.14.
With A16U G50U the self-cleavage was 0.94.
A16U G50A gave a self-cleavage of 0.67.
With A16U G50C the self-cleavage was 0.95.
A16U G45C gave a self-cleavage of 0.04.
In the case of A16U G45U, the self-cleavage is reported as 0.1.
In the case of A16U G45A, the self-cleavage is reported as 0.36.
A17C C26A gave a self-cleavage of 0.03.
For A17C C26U, the self-cleavage was 0.19.
In the case of A17C C26G, the self-cleavage is reported as 0.07.
With A16U C52G the self-cleavage was 0.92.
For A16U C52U, the self-cleavage was 0.92.
A16U C52A gave a self-cleavage of 0.97.
Work on A17G yielded a self-cleavage of 0.97.
In the case of A17C, the self-cleavage is reported as 0.76.
A16U C14G gave a self-cleavage of 0.11.
A16U C14A showed a self-cleavage of 0.05.
In the case of A16U C14U, the self-cleavage is reported as 0.3.
In the case of A17C U18C, the self-cleavage is reported as 0.57.
For A17C U18A, the self-cleavage was 0.78.
Variant A17C U18G has a self-cleavage of 0.79.
Variant A17C U12C has a self-cleavage of 0.08.
With A17C U12G the self-cleavage was 0.18.
For A17C U12A, the self-cleavage was 0.15.
Variant A17G C9A has a self-cleavage of 0.33.
Variant A17G C9G has a self-cleavage of 0.78.
Work on A17G C9U yielded a self-cleavage of 0.47.
With A16U G13U the self-cleavage was 0.02.
A16U G13A gave a self-cleavage of 0.09.
In the case of A16U G13C, the self-cleavage is reported as 0.02.
In the case of A17C G47U, the self-cleavage is reported as 0.09.
Work on A17C G47C yielded a self-cleavage of 0.05.
Work on A17C G47A yielded a self-cleavage of 0.07.
With A17C U43A the self-cleavage was 0.64.
Variant A17C U43C has a self-cleavage of 0.58.
Work on A17C U43G yielded a self-cleavage of 0.26.
For A16U G48U, the self-cleavage was 0.06.
A16U G48C showed a self-cleavage of 0.07.
A16U G48A showed a self-cleavage of 0.08.
Variant A17C G42C has a self-cleavage of 0.21.
In the case of A17C G42U, the self-cleavage is reported as 0.57.
In the case of A17C G42A, the self-cleavage is reported as 0.5.
Variant A17C G30C has a self-cleavage of 0.03.
A17C G30U showed a self-cleavage of 0.03.
In the case of A17C G30A, the self-cleavage is reported as 0.04.
In the case of A17G C20U, the self-cleavage is reported as 0.97.
In the case of A17G C20G, the self-cleavage is reported as 0.19.
For A17G C20A, the self-cleavage was 0.89.
Work on A17C A7C yielded a self-cleavage of 0.08.
A17C A7G gave a self-cleavage of 0.1.
For A17C A7U, the self-cleavage was 0.06.
In the case of A16U G47U, the self-cleavage is reported as 0.2.
Work on A16U G47C yielded a self-cleavage of 0.08.
For A16U G47A, the self-cleavage was 0.24.
A17C C9U gave a self-cleavage of 0.1.
In the case of A17C C9A, the self-cleavage is reported as 0.08.
Variant A17C C9G has a self-cleavage of 0.12.
For A17G C25A, the self-cleavage was 0.21.
In the case of A17G C25G, the self-cleavage is reported as 0.13.
Variant A17G C25U has a self-cleavage of 0.87.
Work on A16U G44C yielded a self-cleavage of 0.91.
Work on A16U G44U yielded a self-cleavage of 0.92.
A16U G44A gave a self-cleavage of 0.94.
Work on A17G A28G yielded a self-cleavage of 0.42.
A17G A28U gave a self-cleavage of 0.87.
A17G A28C gave a self-cleavage of 0.93.
A17G C21U showed a self-cleavage of 0.98.
Variant A17G C21G has a self-cleavage of 0.09.
For A17G C21A, the self-cleavage was 0.8.
A17C C31A gave a self-cleavage of 0.03.
A17C C31U gave a self-cleavage of 0.16.
With A17C C31G the self-cleavage was 0.05.
In the case of A16U A41C, the self-cleavage is reported as 0.93.
With A16U A41G the self-cleavage was 0.36.
In the case of A16U A41U, the self-cleavage is reported as 0.97.
In the case of A16U C9G, the self-cleavage is reported as 0.91.
A16U C9U gave a self-cleavage of 0.62.
A16U C9A gave a self-cleavage of 0.42.
Work on A16U A28U yielded a self-cleavage of 0.87.
In the case of A16U A28C, the self-cleavage is reported as 0.91.
With A16U A28G the self-cleavage was 0.24.
A17C C14G gave a self-cleavage of 0.25.
Work on A17C C14U yielded a self-cleavage of 0.64.
In the case of A17C C14A, the self-cleavage is reported as 0.1.
Work on A17G C26G yielded a self-cleavage of 0.12.
For A17G C26A, the self-cleavage was 0.08.
In the case of A17G C26U, the self-cleavage is reported as 0.88.
Work on A17C G34A yielded a self-cleavage of 0.34.
Work on A17C G34C yielded a self-cleavage of 0.14.
With A17C G34U the self-cleavage was 0.26.
Variant A17C G51U has a self-cleavage of 0.22.
